This passage reports Activity, MIC and IC50 results from ChEMBL document CHEMBL1154704, “Synthesis, anti-HCV, antioxidant, and peroxynitrite inhibitory activity of fused benzosuberone derivatives” (Eur J Med Chem, 2010).

Values after ≈ are worked out from the molar mass of the structure shown.

One assay has as its system Radical scavenging activity. The experiment in a line: Antioxidant activity assessed as DPPH radical scavenging activity by microplate reader assay. It counts as functional. Also on record: concentration or dose not given beside the values. Summed up:
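Compounds or ascorbic acid standard added to DPPH radical in methanol, ratio 1:9; incubated dark 37 °C 30 min; absorbance decrease read at 515 nm on plate reader. Blank of DMSO plus DPPH; solvent control taken as 0% scavenging. Triplicate; reported as % decrease in DPPH absorbance, mean ± SD.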
Consider `CC(=O)c1cc2c(nc1C)-c1ccccc1CCC2`, for which the Activity stood at 37.2%.
Same read-out and setting: the result for `c1ccc2c(c1)CCCc1c[nH]nc1-2` reads 45.4%; that for `c1ccc2c(c1)CCCc1ccc(-c3ccc4ccccc4c3)nc1-2`, 54.2%.
On the same count and under the same terms, under `c1ccc2c(c1)CCCc1cnoc1-2` stands 44.1%.
On the same count and under the same terms, the result for `c1ccc2c(c1)CCCc1cnc3ncnn3c1-2` reads 27.7%; that for `CCOC(=O)c1cc2c(nc1C)-c1ccccc1CCC2`, 54.4%.
With `O=C1O[C@H]([C@@H](O)CO)C(O)=C1O`, the Activity was found to be 79%.
The same measure, in the same setting: under `N#Cc1cc2c([nH]c1=O)-c1ccccc1CCC2` stands 27.4%; under `CN(C)/C=C1\CCCc2ccccc2C1=O`, 57.9%; under `c1ccc2c(c1)CCCc1cnc3nc4ccccc4n3c1-2`, 28.2%.
Still for that read-out and setting: under `O=c1cc(-c2ccccc2)nc2n(-c3ccccc3)nc(-c3ccc4c(n3)-c3ccccc3CCC4)n12` stands 40%.

The subject of the next assay is Hepatitis C virus. The experiment in a line: Antiviral activity HCV in replicon cells assessed as inhibition of NS3-4A protease activity by RT-PCR. It counts as functional, Hepacivirus hominis. An outline of the steps: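 Replicon cells seeded at 1×10⁴/well; next day incubated at 37 °C with serially diluted agents in DMEM + 2% FBS + 0.5% DMSO for the indicated period. Total RNA extracted, HCV RNA copy number by quantitative RT-PCR; five replicates per point; ribavirin control. Cytotoxicity by MTS viability in same settings; Huh-7 1×10⁴ or HepG2 4×10⁴ cells/well.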
For the molecule `CC(=O)c1cc2c(nc1C)-c1ccccc1CCC2`, the MIC was 7.09 µg/mL (≈ 28.2 µM).
On to `c1ccc2c(c1)CCCc1c[nH]nc1-2`, for which the MIC turned out to be 6.22 µg/mL (≈ 33.8 µM).
On the same count and under the same terms, under `c1ccc2c(c1)CCCc1ccc(-c3ccc4ccccc4c3)nc1-2` stands 5.98 µg/mL (≈ 18.6 µM); under `c1ccc2c(c1)CCCc1cnoc1-2`, 7.66 µg/mL (≈ 41.4 µM); under `c1ccc2c(c1)CCCc1cnc3ncnn3c1-2`, 2.21 µg/mL (≈ 9.35 µM).
In the case of `CCOC(=O)c1cc2c(nc1C)-c1ccccc1CCC2`, the MIC was 3.58 µg/mL (≈ 12.7 µM).
For `N#Cc1cc2c([nH]c1=O)-c1ccccc1CCC2`, the MIC was determined as 4.45 µg/mL (≈ 18.8 µM).
`c1ccc2c(c1)CCCc1cnc3nc4ccccc4n3c1-2`: the MIC was determined as 6 µg/mL (≈ 21 µM).
For the molecule `NC(=O)c1ncn([C@@H]2O[C@H](CO)[C@@H](O)[C@H]2O)n1` [RIBAVIRIN], the MIC was determined as 16.1 µg/mL (≈ 66.1 µM).
On the same count and under the same terms, the result for `O=c1cc(-c2ccccc2)nc2n(-c3ccccc3)nc(-c3ccc4c(n3)-c3ccccc3CCC4)n12` reads 1.15 µg/mL (≈ 2.39 µM).

Test system in another assay: not listed separately
The experiment in a line: Inhibition of peroxynitrite-induced 3-nitrotyrosin formation by HPLC. It counts as functional. An outline of the steps: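 Equimolar tyrosine and peroxynitrite with compound at increasing concentrations in 100 mM phosphate buffer pH 7.4, 37 °C for 15 min. Peroxynitrite stock quantified at 302 nm (ε 1670 cm⁻¹ M⁻¹), held on ice ≤30 min after thawing. 3-Nitrotyrosine measured by HPLC; control peroxynitrite plus tyrosine; mean ± SD of 3 independent experiments.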
Molecule `CC(=O)c1cc2c(nc1C)-c1ccccc1CCC2` came in with an IC50 of 158 µM.
`c1ccc2c(c1)CCCc1c[nH]nc1-2` returned an IC50 of 277 µM.
Molecule `c1ccc2c(c1)CCCc1ccc(-c3ccc4ccccc4c3)nc1-2` yielded an IC50 of 170 µM.
The molecule `c1ccc2c(c1)CCCc1cnoc1-2` returned an IC50 of 149 µM.
Still for that read-out and setting: under `Cc1c(C)c2c(c(C)c1O)CCC(C)(C(=O)O)O2` (configuration not stated) [TROLOX] stands 58.4 µM.
Same read-out and setting: under `c1ccc2c(c1)CCCc1cnc3ncnn3c1-2` stands 315 µM.
The molecule `CCOC(=O)c1cc2c(nc1C)-c1ccccc1CCC2` showed a half-maximal inhibitory concentration (IC50) of 329 µM.
Same read-out and setting: the result for `N#Cc1cc2c([nH]c1=O)-c1ccccc1CCC2` reads 291 µM; that for `CN(C)/C=C1\CCCc2ccccc2C1=O`, 146 µM; that for `c1ccc2c(c1)CCCc1cnc3nc4ccccc4n3c1-2`, 342 µM.
As to `O=c1cc(-c2ccccc2)nc2n(-c3ccccc3)nc(-c3ccc4c(n3)-c3ccccc3CCC4)n12`, the IC50 turned out to be 349 µM.
